Measurements taken from ChEMBL document CHEMBL5550082, “Discovery of pyrazolo[3,4-d]pyrimidines as novel mitogen-activated protein kinase kinase 3 (MKK3) inhibitors” (Bioorg Med Chem, 2024).
pIC50: −log10 of the molar value. In brackets after ≈: the same amount, converted by molar mass. Activity calls are given as the source filed them. No cut-off for these calls is given here.

Molecular target: T1, Dual specificity mitogen-activated protein kinase kinase 3 (Homo sapiens, UniProt P46734)
T1 sequence (P46734 whole entry): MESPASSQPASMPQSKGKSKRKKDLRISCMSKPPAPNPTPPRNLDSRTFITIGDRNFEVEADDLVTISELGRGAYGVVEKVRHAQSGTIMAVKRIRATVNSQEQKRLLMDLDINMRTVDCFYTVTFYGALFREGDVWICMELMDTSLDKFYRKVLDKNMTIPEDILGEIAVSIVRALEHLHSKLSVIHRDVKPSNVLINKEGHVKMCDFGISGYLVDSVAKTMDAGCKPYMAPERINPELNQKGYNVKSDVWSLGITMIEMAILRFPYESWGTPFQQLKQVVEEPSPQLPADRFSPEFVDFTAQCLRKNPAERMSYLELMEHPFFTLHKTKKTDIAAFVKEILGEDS
Assay: Displacement of tracer K-9 from C-terminal NanoLuc fused full-length MKK3 (unknown origin) transfected in HEK293T cells by BRET assay
Format: cell-based
Conditions: not given
Method in brief: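 HEK293T cells in DMEM with 10 % FBS were transiently transfected with full-length wild-type MKK3 carrying a C-terminal NanoLuc fusion and cultured 48 h at 37 °C. The cells were then resuspended in Opti-MEM at 2×10^5 cells/mL. Tracer K-9 was added at 1.0 μM final with compound dilutions (2 % DMSO final) for 2 h. After NanoLuc substrate plus extracellular inhibitor, emissions at 460 and 610 nm were read as mBRET, normalized, and fitted to give IC50.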

Q: With `CC(C)(C)n1nc(-c2cc(F)c(O)c(F)c2)c2c(N)ncnc21` as the molecule, how does the pIC50 read?
A: 3.84

Molecular target: Death-associated protein kinase 3 (Homo sapiens) (UniProt O43293)
Sequence (O43293 whole entry, looked up): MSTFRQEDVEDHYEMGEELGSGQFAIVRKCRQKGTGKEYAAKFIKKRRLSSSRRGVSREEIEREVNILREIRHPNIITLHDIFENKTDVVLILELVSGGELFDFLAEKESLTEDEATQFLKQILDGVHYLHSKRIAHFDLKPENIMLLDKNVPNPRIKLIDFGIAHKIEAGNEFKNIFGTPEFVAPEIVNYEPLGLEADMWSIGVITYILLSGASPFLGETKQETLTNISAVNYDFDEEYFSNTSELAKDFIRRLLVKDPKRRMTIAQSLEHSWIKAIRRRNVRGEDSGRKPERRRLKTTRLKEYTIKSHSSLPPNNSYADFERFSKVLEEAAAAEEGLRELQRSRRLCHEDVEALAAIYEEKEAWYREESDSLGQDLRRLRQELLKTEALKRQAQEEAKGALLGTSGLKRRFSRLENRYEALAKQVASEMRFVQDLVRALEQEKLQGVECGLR
Assay: Displacement of Eu-Streptavidin from human DAPK3 by TR-FRET assay
Conditions: not given
Method in brief: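 Human DAPK3, biotinylated in vivo during expression, tested in a TR-FRET assay measuring competitive displacement of a generic ATP-competitive fluorescent tracer. Compound tested at a single concentration of 1 µM. Displacement is relative to vehicle: DMSO sets 0 % and a reference inhibitor specific to the kinase sets 100 %.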

Q: With `CC(C)n1nc(-c2cc3cc(O)ccc3[nH]2)c2c(N)ncnc21` as the molecule, how does the Activity read?
A: Active

Q: Which Activity does the source give for `CC(C)(C)n1nc(-c2cc(F)c(O)c(F)c2)c2c(N)ncnc21` here?
A: > 80%

Tested on: not listed separately
Assay: Aqueous solubility of compound
Format: physicochemical
Conditions: water (aqueous)

Q: Which solubility does the source give for `CC(C)n1nc(-c2cc3cc(O)ccc3[nH]2)c2c(N)ncnc21` here?
A: 6 µg/mL (≈ 19.5 µM)

Tested on: not listed separately
Assay: Inhibition of N-terminal GST-tagged recombinant human MKK3 […]/T193E mutant expressed in baculovirus infected Sf9 insect cells using STK-3-biotin as substrate at 5 uM preincubated for 30 mins followed by substrate/ATP addition measured after 90 mins by TR-FRET assay relative to control
Conditions: time 120.0 min
Method in brief: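 GST-tagged MKK3 S189E/T193E (MKK3E), glutathione-purified from baculovirus-infected Sf9 cells, was used at 100 nM. It was preincubated 30 min at room temperature with compound, then 1 µM ATP and 1 µM STK-3-biotin peptide were added and reacted at least 90 min at 30 °C. Reactions were stopped with Eu-antibody and streptavidin-XL665, and HTRF was read as the 665/620 nm ratio.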

Q: Which inhibition does the source give for `CC(C)(C)n1nc(-c2ccccc2)c2c(N)ncnc21` here?
A: 34.8%

Q: With `CC(C)(C)n1nc(-c2cccc(Cl)c2F)c2c(N)ncnc21` as the molecule, how does the inhibition read?
A: 35.2%

Q: Which inhibition does the source give for `CC(C)(C)n1nc(-c2cccc3cnccc23)c2c(N)ncnc21` here?
A: 12.4%

Q: With `CC(C)(C)n1nc(-c2ccc(N)c3ccccc23)c2c(N)ncnc21` as the molecule, how does the inhibition read?
A: 54.8%

Q: For `CC(C)NC(=O)c1ccc(-c2nn(C(C)(C)C)c3ncnc(N)c23)cc1`, which inhibition is on record?
A: 26.4%

Q: For `CC(C)(C)n1nc(-c2ccnc3ccccc23)c2c(N)ncnc21`, which inhibition is on record?
A: 3.4%

Q: Which inhibition does the source give for `CC(C)(C)n1nc(-c2ccc(F)c(C#N)c2)c2c(N)ncnc21` here?
A: 35.6%

Q: With `CC(C)(C)n1nc(-c2ccc(S(=O)(=O)NC3CC3)cc2)c2c(N)ncnc21` as the molecule, how does the inhibition read?
A: 12.6%

Q: With `CC(C)(C)n1nc(-c2ccc(F)c(C(=O)NCCO)c2)c2c(N)ncnc21` as the molecule, how does the inhibition read?
A: 5.2%

Q: Which inhibition does the source give for `CC(C)(C)n1nc(-c2cccc3cn[nH]c23)c2c(N)ncnc21` here?
A: inactive

Q: Which inhibition does the source give for `CC(C)(C)n1nc(-c2cccc(C#N)c2)c2c(N)ncnc21` here?
A: inactive

Q: Which inhibition does the source give for `CC(C)(C)n1nc(-c2ccc(F)c(Cl)c2)c2c(N)ncnc21` here?
A: 39.3%

Q: For `CC(C)(C)n1nc(-c2cc(Cl)cc(Cl)c2)c2c(N)ncnc21`, which inhibition is on record?
A: 23.4%

Q: For `CC(C)(C)n1nc(-c2ccc3ncccc3c2)c2c(N)ncnc21`, which inhibition is on record?
A: 28.2%

Q: With `CC(C)(C)n1nc(-c2ccc3[nH]ccc3c2)c2c(N)ncnc21` as the molecule, how does the inhibition read?
A: 58.2%

Q: Which inhibition does the source give for `CC(C)(C)n1nc(-c2ccccc2F)c2c(N)ncnc21` here?
A: 37.4%

Q: Which inhibition does the source give for `CC(C)(C)n1nc(-c2cc(F)c(O)c(F)c2)c2c(N)ncnc21` here?
A: 44.9%

Q: For `CC(C)(C)n1nc(-c2cccc(Cl)c2)c2c(N)ncnc21`, which inhibition is on record?
A: 19.8%

Q: With `CC(C)(C)n1nc(-c2cccc(C(=O)NC3CC3)c2)c2c(N)ncnc21` as the molecule, how does the inhibition read?
A: 7.1%
